# Data from ChEMBL document CHEMBL1152488, “Synthesis and evaluation of pyrido[1,2-a]pyrimidines as inhibitors of nitric oxide synthases” (Eur J Med Chem, 2009).
# Target: T1, Nitric oxide synthase, inducible (Mus musculus) (UniProt P29477)
# T1 sequence (whole entry): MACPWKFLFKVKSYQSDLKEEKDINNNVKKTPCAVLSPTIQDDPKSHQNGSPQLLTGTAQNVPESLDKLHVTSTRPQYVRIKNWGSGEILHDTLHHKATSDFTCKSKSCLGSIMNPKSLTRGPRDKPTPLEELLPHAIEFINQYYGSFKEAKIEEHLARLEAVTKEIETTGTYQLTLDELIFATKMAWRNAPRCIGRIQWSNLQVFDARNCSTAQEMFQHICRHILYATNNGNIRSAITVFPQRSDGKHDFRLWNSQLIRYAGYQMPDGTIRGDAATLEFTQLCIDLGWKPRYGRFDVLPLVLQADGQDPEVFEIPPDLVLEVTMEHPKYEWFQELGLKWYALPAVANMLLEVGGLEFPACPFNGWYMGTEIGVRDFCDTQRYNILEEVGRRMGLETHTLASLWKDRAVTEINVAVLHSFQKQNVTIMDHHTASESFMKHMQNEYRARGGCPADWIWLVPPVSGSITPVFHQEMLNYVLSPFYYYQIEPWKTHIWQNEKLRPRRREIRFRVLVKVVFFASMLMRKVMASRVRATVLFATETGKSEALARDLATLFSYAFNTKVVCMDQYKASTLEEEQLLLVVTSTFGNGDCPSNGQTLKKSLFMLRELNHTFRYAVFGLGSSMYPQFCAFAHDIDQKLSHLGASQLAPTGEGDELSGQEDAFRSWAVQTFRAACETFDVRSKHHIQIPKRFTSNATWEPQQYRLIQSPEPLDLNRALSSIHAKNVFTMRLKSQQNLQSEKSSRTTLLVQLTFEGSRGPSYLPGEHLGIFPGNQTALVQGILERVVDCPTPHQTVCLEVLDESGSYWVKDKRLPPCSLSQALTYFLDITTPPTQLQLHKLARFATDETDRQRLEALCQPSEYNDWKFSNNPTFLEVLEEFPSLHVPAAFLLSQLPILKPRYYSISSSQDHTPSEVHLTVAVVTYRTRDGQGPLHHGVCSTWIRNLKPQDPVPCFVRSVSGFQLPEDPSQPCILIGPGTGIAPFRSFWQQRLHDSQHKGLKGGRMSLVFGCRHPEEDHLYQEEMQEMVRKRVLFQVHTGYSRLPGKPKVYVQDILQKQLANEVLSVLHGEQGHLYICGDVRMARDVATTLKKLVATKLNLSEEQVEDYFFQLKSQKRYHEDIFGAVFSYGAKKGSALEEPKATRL
# Assay: Inhibition of mouse recombinant iNOS expressed in Escherichia coli assessed as NADPH consumption at 100 uM after 2 mins by spectrophotometry
# How it was run: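 Murine iNOS from E. coli (15–50 nM final) in 50 mM Hepes pH 7.4 with 5 mM DTT, 100 µM CaCl2, 200 µM NADPH, 10 µM H4B, 100 µM L-arginine and 100 µM compound. Cofactors and compound preincubated 2 min at 37 °C, enzyme added, and A340 followed for 3 min (ε 6.2 mM-1 cm-1). Given as % of 1% DMSO control NADPH oxidase rate.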
row,SMILES,Remaining NADPH oxidation rate (% of DMSO control)
1,CC1=CC2=NCC(C(=O)c3ccc(OCc4ccc(C#N)cc4)cc3)CN2C=C1.[O-][Cl+3]([O-])([O-])O (stereo unspecified),77%
2,CC1=CC2=NCC(C(=O)c3ccc(OCc4ccc(Cl)cc4)cc3)CN2C=C1.[O-][Cl+3]([O-])([O-])O (stereo unspecified),64%
3,CC1=CC2=NCC(C(=O)c3ccc4cc(C)ccc4c3)CN2C=C1.[O-][Cl+3]([O-])([O-])O (stereo unspecified),70%
4,COc1ccc(C(=O)C2CN=C3C=CC=C(C)N3C2)cc1OC.[O-][Cl+3]([O-])([O-])O (stereo unspecified),92%
5,CC1=CC2=NCC(C(=O)c3ccc(-c4ccc(C#N)cc4)cc3)CN2C=C1.Cl (stereo unspecified),40%
6,O=C(c1ccc(Cl)c(Cl)c1)C1CN=C2C=CC=CN2C1.[O-][Cl+3]([O-])([O-])O (stereo unspecified),100%
7,COc1ccc(C(=O)C2CN=C3C=C(C)C=CN3C2)cc1F.[O-][Cl+3]([O-])([O-])O (stereo unspecified),73%
8,CC1=CC2=NCC(C(=O)c3ccc(-c4ccc(Br)cc4)cc3)CN2C(C)=C1 (stereo unspecified),72%
9,CC1=CC=CC2=NCC(C(=O)c3ccc(F)cc3)CN12.[O-][Cl+3]([O-])([O-])O (stereo unspecified),87%
10,CC1=CC2=NCC(C(=O)c3ccc(OCc4ccc(Br)cc4)cc3)CN2C=C1.Cl (stereo unspecified),100%
11,CC1=CC2=NCC(C(=O)c3ccc4cc(C)ccc4c3)CN2C(C)=C1.[O-][Cl+3]([O-])([O-])O (stereo unspecified),72%
12,CC1=CC=CC2=NCC(C(=O)c3ccc(C)cc3)CN12.[O-][Cl+3]([O-])([O-])O (stereo unspecified),94%
13,COc1ccc(-c2ccc(C(=O)C3CN=C4C=C(C)C=CN4C3)cc2)cc1.Cl (stereo unspecified),40%
14,CC1=CC2=NCC(C(=O)c3ccc(-c4ccc(Br)cc4)cc3)CN2C=C1.[O-][Cl+3]([O-])([O-])O (stereo unspecified),64%

# Target: T1, Nitric oxide synthase, inducible (Mus musculus)
# Assay: Inhibition of iNOS in LPS and IFN-gamma-stimulated mouse RAW264.7 cells assessed as inhibition of nitrite accumulation at 100 uM after 15 hrs by Griess assay
# Assay type: cell-based
# How it was run: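 RAW 264.7 macrophages seeded at 100,000 cells/well in RPMI 1640 with 5% FCS and grown 24 h. Stimulated with 40 U/ml γ-IFN and 50 ng/ml LPS, with compound at 100 µM in 1% DMSO, for 15 h at 37 °C. Supernatant nitrite measured with Griess reagent at 550 nm against an NaNO2 calibration; 6–8 determinations.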
row,SMILES,inhibition
1,CC1=CC2=NCC(C(=O)c3ccc(OCc4ccc(C#N)cc4)cc3)CN2C=C1.[O-][Cl+3]([O-])([O-])O (stereo unspecified),93%
2,CC1=CC2=NCC(C(=O)c3ccc(OCc4ccc(Cl)cc4)cc3)CN2C=C1.[O-][Cl+3]([O-])([O-])O (stereo unspecified),92%
3,CC1=CC2=NCC(C(=O)c3ccc4cc(C)ccc4c3)CN2C=C1.[O-][Cl+3]([O-])([O-])O (stereo unspecified),86%
4,COc1ccc(C(=O)C2CN=C3C=CC=C(C)N3C2)cc1OC.[O-][Cl+3]([O-])([O-])O (stereo unspecified),70%
5,CC1=CC2=NCC(C(=O)c3ccc(-c4ccc(C#N)cc4)cc3)CN2C=C1.Cl (stereo unspecified),82%
6,O=C(c1ccc(Cl)c(Cl)c1)C1CN=C2C=CC=CN2C1.[O-][Cl+3]([O-])([O-])O (stereo unspecified),59%
7,COc1ccc(C(=O)C2CN=C3C=C(C)C=CN3C2)cc1F.[O-][Cl+3]([O-])([O-])O (stereo unspecified),64%
8,CC1=CC=CC2=NCC(C(=O)c3ccc(F)cc3)CN12.[O-][Cl+3]([O-])([O-])O (stereo unspecified),44%
9,CC1=CC2=NCC(C(=O)c3ccc(OCc4ccc(Br)cc4)cc3)CN2C=C1.Cl (stereo unspecified),96%
10,CC1=CC2=NCC(C(=O)c3ccc4cc(C)ccc4c3)CN2C(C)=C1.[O-][Cl+3]([O-])([O-])O (stereo unspecified),89%
11,CC1=CC=CC2=NCC(C(=O)c3ccc(C)cc3)CN12.[O-][Cl+3]([O-])([O-])O (stereo unspecified),72%
12,COc1ccc(-c2ccc(C(=O)C3CN=C4C=C(C)C=CN4C3)cc2)cc1.Cl (stereo unspecified),96%
13,CC1=CC2=NCC(C(=O)c3ccc(-c4ccc(Br)cc4)cc3)CN2C=C1.[O-][Cl+3]([O-])([O-])O (stereo unspecified),98%

# Target: Nitric oxide synthase 1 (Rattus norvegicus) (UniProt P29476)
# Assay: Inhibition of rat recombinant nNOS expressed in Saccharomyces cerevisiae assessed as conversion of [gamma-14C]L-arginine to [14C]L-citrulline at 100 uM by radioactive assay relative to control
# Set-up: scale not given: the % may be the effect or the level left
# How it was run: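 Purified enzymes: rat nNOS from S. cerevisiae, murine iNOS and bovine eNOS from E. coli. Reaction 5 min at 37 °C in 50 mM Hepes pH 7.4 with DTT, 1 mM NADPH, H4B, FAD, FMN, [14C]L-arginine (2.5 µM L-arginine) and 100 µM compound in 1% DMSO. nNOS/eNOS also got 1 mM CaCl2 and CaM, which iNOS lacked. [14C]citrulline isolated on Dowex and counted by scintillation; % of DMSO control, n=3.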
# Sequence of Nitric oxide synthase 1 (Rattus norvegicus) (P29476 whole entry): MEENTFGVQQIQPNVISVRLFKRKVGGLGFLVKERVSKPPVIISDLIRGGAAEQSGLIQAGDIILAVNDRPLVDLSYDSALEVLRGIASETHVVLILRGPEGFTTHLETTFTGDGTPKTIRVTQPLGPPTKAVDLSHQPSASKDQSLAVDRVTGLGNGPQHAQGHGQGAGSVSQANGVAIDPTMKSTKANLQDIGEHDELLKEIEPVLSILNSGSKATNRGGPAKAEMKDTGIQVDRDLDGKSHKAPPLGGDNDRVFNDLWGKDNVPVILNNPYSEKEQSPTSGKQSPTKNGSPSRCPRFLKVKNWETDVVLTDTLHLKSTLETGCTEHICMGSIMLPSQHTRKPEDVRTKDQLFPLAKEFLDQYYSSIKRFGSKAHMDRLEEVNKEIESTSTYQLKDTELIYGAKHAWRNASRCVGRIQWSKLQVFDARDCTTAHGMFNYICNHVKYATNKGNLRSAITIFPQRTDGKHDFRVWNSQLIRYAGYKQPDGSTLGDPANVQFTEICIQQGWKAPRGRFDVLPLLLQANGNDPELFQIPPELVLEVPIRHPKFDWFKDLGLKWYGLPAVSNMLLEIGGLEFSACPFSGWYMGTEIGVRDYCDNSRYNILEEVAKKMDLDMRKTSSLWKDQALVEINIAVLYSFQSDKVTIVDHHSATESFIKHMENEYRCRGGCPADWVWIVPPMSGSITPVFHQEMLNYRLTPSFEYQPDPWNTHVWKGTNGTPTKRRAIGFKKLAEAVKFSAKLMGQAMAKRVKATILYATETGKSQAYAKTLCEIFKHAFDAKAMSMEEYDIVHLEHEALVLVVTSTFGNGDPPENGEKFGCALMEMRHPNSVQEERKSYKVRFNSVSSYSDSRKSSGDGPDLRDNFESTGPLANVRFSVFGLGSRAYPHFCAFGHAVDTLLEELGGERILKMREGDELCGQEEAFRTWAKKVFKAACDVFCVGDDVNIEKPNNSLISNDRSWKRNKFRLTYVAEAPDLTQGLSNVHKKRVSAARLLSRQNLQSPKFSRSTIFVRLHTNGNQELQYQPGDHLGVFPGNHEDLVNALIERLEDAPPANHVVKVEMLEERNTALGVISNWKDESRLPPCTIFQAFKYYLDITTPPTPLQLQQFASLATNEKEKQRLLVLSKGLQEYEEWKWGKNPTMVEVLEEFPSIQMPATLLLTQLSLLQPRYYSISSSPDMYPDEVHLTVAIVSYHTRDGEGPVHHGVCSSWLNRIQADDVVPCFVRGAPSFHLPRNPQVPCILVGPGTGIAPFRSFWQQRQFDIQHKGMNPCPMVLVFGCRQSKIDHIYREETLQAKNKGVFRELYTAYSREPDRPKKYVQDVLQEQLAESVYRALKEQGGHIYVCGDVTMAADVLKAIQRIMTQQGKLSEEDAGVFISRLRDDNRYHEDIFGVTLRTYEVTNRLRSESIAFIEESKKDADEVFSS
row,SMILES,Activity
1,CC1=CC2=NCC(C(=O)c3ccc(OCc4ccc(C#N)cc4)cc3)CN2C=C1.[O-][Cl+3]([O-])([O-])O (stereo unspecified),60%
2,CC1=CC2=NCC(C(=O)c3ccc(OCc4ccc(Cl)cc4)cc3)CN2C=C1.[O-][Cl+3]([O-])([O-])O (stereo unspecified),49%
3,CC1=CC2=NCC(C(=O)c3ccc4cc(C)ccc4c3)CN2C=C1.[O-][Cl+3]([O-])([O-])O (stereo unspecified),69%
4,N=C(NCCC[C@H](N)C(=O)O)N[N+](=O)[O-],2%
5,COc1ccc(C(=O)C2CN=C3C=CC=C(C)N3C2)cc1OC.[O-][Cl+3]([O-])([O-])O (stereo unspecified),100%
6,CC1=CC2=NCC(C(=O)c3ccc(-c4ccc(C#N)cc4)cc3)CN2C=C1.Cl (stereo unspecified),43%
7,O=C(c1ccc(Cl)c(Cl)c1)C1CN=C2C=CC=CN2C1.[O-][Cl+3]([O-])([O-])O (stereo unspecified),87%
8,COc1ccc(C(=O)C2CN=C3C=C(C)C=CN3C2)cc1F.[O-][Cl+3]([O-])([O-])O (stereo unspecified),69%
9,CC1=CC2=NCC(C(=O)c3ccc(-c4ccc(Br)cc4)cc3)CN2C(C)=C1 (stereo unspecified),58%
10,CC1=CC=CC2=NCC(C(=O)c3ccc(F)cc3)CN12.[O-][Cl+3]([O-])([O-])O (stereo unspecified),83%
11,CC1=CC2=NCC(C(=O)c3ccc(OCc4ccc(Br)cc4)cc3)CN2C=C1.Cl (stereo unspecified),62%
12,CC1=CC2=NCC(C(=O)c3ccc4cc(C)ccc4c3)CN2C(C)=C1.[O-][Cl+3]([O-])([O-])O (stereo unspecified),55%
13,CC1=CC=CC2=NCC(C(=O)c3ccc(C)cc3)CN12.[O-][Cl+3]([O-])([O-])O (stereo unspecified),76%
14,COc1ccc(-c2ccc(C(=O)C3CN=C4C=C(C)C=CN4C3)cc2)cc1.Cl (stereo unspecified),29%
15,CC1=CC2=NCC(C(=O)c3ccc(-c4ccc(Br)cc4)cc3)CN2C=C1.[O-][Cl+3]([O-])([O-])O (stereo unspecified),10%

# Target: T1, Nitric oxide synthase, inducible (Mus musculus)
# Assay: Inhibition of mouse iNOS expressed in insect Sf9 cells assessed as residual activity at 100 uM by Griess assay relative to control
# How it was run: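 Murine iNOS produced in Sf9 insect cells. Buffer: 50 mM triethanolamine pH 7.5, 1 mM CHAPS, 10 mM 2-mercaptoethanol, 0.5 mM EDTA. Additions: 1 mM Mg2+, 5 µM FAD, 5 µM FMN, 0.5 mM NADPH, 10 µM H4B, 10 µg/ml CaM, 1 mM L-arginine. Compound at 100 µM final, 37 °C for 20 min. NADPH removed with LDH/pyruvate, then Griess read at 543 nm. Values are % of 1% DMSO control, 5 experiments.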
row,SMILES,Activity
1,O=C(c1ccc(Br)cc1)C1CN=C2C=CC=CN2C1 (stereo unspecified),92%
2,CC1=CC2=NCC(C(=O)c3ccc4cc(C)ccc4c3)CN2C=C1.[O-][Cl+3]([O-])([O-])O (stereo unspecified),90%
3,CC1=CC=CC2=NCC(C(=O)c3ccc(Br)cc3)CN12 (stereo unspecified),9%
4,O=C(c1ccc2ccccc2c1)C1CN=C2C=CC=CN2C1 (stereo unspecified),97%
5,COc1ccc(C(=O)C2CN=C3C=CC=C(C)N3C2)cc1OC.[O-][Cl+3]([O-])([O-])O (stereo unspecified),95%
6,O=C(c1ccc(Cl)c(Cl)c1)C1CN=C2C=CC=CN2C1.[O-][Cl+3]([O-])([O-])O (stereo unspecified),95%
7,CC1=CC2=NCC(C(=O)c3ccc(Br)cc3)CN2C=C1 (stereo unspecified),33%
8,CC1=CC2=NCC(C(=O)c3ccc4ccccc4c3)CN2C=C1 (stereo unspecified),28%
9,CC(=N)NCc1cccc(CN)c1,3%
10,CCCNC(=N)NCCC[C@H](N)C(=O)O,88%
11,CC1=CC=CC2=NCC(C(=O)c3ccc(F)cc3)CN12.[O-][Cl+3]([O-])([O-])O (stereo unspecified),83%
12,CC1=CC2=NCC(C(=O)c3ccc(F)cc3)CN2C=C1 (stereo unspecified),78%
13,CC1=CC=CC2=NCC(C(=O)c3ccc4ccccc4c3)CN12 (stereo unspecified),75%
14,CC1=CC=CC2=NCC(C(=O)c3ccc(C)cc3)CN12.[O-][Cl+3]([O-])([O-])O (stereo unspecified),99%
15,CC1=CC2=NCC(C(=O)c3ccc(-c4ccccc4)cc3)CN2C=C1 (stereo unspecified),40%
16,CC1=CC2=NCC(C(=O)c3ccccc3)CN2C=C1 (stereo unspecified),16%
17,COc1ccc2cc(C(=O)C3CN=C4C=C(C)C=CN4C3)ccc2c1 (stereo unspecified),72%
18,CC1=CC2=NCC(C(=O)c3ccc(Cl)cc3)CN2C=C1 (stereo unspecified),28%
19,CCSC(=N)N,2%
